pIC50: −log10 of the molar value.
How the values were obtained:
[1] = target: Transient receptor potential cation channel subfamily A member 1 (Rattus norvegicus, UniProt Q6RI86); assay: Antagonist activity at rat TRPA1 channel expressed in CHO-K1 cells tagged with GCaMP6 by measuring calcium flux measured after 10 mins by FLIPR tetra analysis; format: cell-based
[2] = Mutagenecity in Salmonella typhimurium by Ames test; format: toxicity; conditions: salmonella sp.
[3] = target: T1, Transient receptor potential cation channel subfamily A member 1 (Homo sapiens, UniProt O75762); assay: Antagonist activity at human TRPA1 channel expressed in CHO-K1 cells tagged with GCaMP6 by measuring calcium flux measured after 10 mins by FLIPR tetra analysis; format: cell-based
[4] = Lipophilicity, logD of compound; format: physicochemical; conditions: octanol/water
[5] = tested on: Rattus norvegicus; assay: Antiallodynic activity against spinal nerve ligation neuropathic pain Sprague-Dawley rat model assessed as paw withdrawal threshold administered at 30 mg/kg, po bid post SNL surgery; format: functional, organism-based; conditions: time <= 10.0 day, TDE = time-dependent effect
Method in brief: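 Male Sprague Dawley rats, 100–120 g, had spinal nerve ligation under isoflurane. Oral dosing b.i.d. on days 15–24 post surgery in DMSO/Solutol/water 10/40/50 at 5 mL/kg; gabapentin 30 mg/kg q.d. as control. Von Frey up-and-down thresholds, blinded, on both hind paws at day 11 (baseline) and days 15, 18, 21, 24, 2 h after morning dose. Kruskal–Wallis with Dunn versus vehicle.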

[6] = target: T1, Transient receptor potential cation channel subfamily A member 1; assay: Antagonist activity at human wildtype TRPA1 channel expressed in CHO-K1 cells tagged with GCaMP6 by measuring calcium flux measured after […] by FLIPR tetra analysis; format: cell-based

T1 sequence (O75762 whole entry): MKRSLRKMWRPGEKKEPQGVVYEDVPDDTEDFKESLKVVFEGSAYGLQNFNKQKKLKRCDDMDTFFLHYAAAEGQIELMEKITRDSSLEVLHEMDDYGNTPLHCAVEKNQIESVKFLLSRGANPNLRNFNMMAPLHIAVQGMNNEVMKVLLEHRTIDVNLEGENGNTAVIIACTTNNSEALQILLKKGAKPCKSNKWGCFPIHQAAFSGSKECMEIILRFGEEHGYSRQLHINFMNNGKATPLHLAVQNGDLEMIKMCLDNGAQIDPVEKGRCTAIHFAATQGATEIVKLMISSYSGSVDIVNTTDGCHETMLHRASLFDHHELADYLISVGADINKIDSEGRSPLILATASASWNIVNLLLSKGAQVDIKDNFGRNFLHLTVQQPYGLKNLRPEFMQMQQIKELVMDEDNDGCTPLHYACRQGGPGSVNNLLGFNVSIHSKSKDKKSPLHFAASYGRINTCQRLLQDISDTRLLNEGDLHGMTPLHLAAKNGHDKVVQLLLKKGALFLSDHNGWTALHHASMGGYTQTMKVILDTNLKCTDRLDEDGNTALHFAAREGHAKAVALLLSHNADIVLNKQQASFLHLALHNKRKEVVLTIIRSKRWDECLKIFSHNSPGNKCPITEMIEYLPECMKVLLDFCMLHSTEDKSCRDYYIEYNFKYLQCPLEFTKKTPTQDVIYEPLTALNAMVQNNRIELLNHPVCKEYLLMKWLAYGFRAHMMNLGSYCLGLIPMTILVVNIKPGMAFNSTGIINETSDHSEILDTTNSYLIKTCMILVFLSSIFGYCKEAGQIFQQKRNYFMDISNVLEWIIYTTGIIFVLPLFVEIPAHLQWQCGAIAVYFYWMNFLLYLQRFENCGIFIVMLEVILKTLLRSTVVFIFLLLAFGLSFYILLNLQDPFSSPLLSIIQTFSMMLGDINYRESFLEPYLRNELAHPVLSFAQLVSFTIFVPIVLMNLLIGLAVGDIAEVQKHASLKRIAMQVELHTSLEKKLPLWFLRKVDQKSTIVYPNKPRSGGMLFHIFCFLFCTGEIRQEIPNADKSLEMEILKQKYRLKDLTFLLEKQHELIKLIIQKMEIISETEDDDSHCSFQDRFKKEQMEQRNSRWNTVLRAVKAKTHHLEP
Transient receptor potential cation channel subfamily A member 1 (Rattus norvegicus, UniProt Q6RI86), sequence (Q6RI86 whole entry): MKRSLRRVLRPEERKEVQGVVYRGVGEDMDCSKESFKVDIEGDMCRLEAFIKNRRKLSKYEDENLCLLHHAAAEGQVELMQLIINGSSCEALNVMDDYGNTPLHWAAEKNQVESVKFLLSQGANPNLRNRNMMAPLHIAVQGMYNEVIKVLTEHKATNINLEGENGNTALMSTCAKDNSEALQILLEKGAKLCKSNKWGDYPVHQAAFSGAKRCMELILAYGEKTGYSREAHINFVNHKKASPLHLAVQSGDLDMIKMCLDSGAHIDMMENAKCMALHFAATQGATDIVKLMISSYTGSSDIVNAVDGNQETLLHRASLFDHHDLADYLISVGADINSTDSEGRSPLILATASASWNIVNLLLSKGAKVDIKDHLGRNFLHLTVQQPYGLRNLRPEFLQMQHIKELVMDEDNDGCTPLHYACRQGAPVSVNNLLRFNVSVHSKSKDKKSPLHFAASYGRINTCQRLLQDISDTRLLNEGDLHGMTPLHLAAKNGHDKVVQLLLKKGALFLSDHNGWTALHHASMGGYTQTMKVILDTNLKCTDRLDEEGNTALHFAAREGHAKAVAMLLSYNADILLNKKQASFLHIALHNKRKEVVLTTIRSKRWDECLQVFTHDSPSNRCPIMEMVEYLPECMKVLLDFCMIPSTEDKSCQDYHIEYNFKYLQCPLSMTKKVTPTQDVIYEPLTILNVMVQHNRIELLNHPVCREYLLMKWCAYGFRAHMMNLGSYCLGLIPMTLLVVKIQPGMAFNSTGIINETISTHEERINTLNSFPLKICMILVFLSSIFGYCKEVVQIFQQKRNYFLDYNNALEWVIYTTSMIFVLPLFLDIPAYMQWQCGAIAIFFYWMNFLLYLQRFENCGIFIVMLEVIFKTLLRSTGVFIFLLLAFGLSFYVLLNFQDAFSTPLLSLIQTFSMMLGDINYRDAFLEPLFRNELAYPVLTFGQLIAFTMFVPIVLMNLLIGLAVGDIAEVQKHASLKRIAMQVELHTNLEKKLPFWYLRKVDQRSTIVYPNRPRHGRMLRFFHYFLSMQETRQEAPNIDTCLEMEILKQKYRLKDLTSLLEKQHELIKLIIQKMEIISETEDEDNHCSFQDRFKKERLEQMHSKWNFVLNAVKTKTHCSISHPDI

SMILES | pIC50 [1] | logD [4] | other results
N#Cc1ccc(NC2CCCCC2(O)C(F)(F)F)cc1C(F)(F)F (racemic) | < 4.60 | – | Activity [2]: Non-Toxic; pIC50 [3]: 4.72
O[C@]1(C(F)(F)F)CCCC[C@H]1Nc1ccc(F)cn1 | 5.20 | – | Activity [2]: Non-Toxic
O[C@]1(C(F)(F)F)CCCC[C@H]1N1CCc2cc(F)ccc21 | 5.00 | 3.9 | –
CC1(C)CCCC(O)(C(F)(F)F)C1Cc1ccc(Cl)cc1 (mixture of isomers) | 4.94 | – | pIC50 [3]: 6.47
CC1(C)CCCC(O)(C(F)(F)F)C1Cc1ccc(F)cc1F (mixture of isomers) | < 5.00 | – | pIC50 [3]: 6.00
COCCN(c1ccc(F)cc1)[C@@H]1CCCC[C@]1(O)C(F)(F)F (racemic) | 5.42 | 3.8 | –
O[C@]1(C(F)(F)F)CCCC[C@H]1Nc1ccc(Cl)cc1 | 6.93 | – | Activity [2]: Toxic
NCC1(CC(=O)O)CCCCC1 | – | – | Activity [5]: Tde
O[C@]1(C(F)(F)F)CCCC[C@H]1Nc1ccc(Cl)c(Cl)c1 | 6.19 | 3.8 | Activity [2]: Non-Toxic
O[C@]1(C(F)(F)F)CCCC[C@H]1Cc1ccc(Cl)cn1 | < 4.60 | – | –
O[C@]1(C(F)(F)F)CCCC[C@H]1Cc1cncc(Cl)c1 | < 4.60 | – | –
O[C@]1(C(F)(F)F)CCCC[C@H]1Nc1ccccc1 (racemic) | 5.64 | – | –
O[C@]1(C(F)(F)F)CCCC[C@H]1Oc1ccc(F)cc1 | 6.92 | 3.5 | –
CN(c1ccc(F)cc1)[C@@H]1CCCC[C@]1(O)C(F)(F)F | 4.68 | 3.9 | –
Cn1c(=O)c2c(CC(=O)Nc3nc(-c4ccc(F)c(C(F)(F)F)c4F)cs3)csc2n(C)c1=O | – | – | pIC50 [6]: 5.17
O[C@]1(C(F)(F)F)CCCC[C@H]1Nc1ccc(Cl)c(F)c1 | 6.70 | – | Activity [2]: Non-Toxic
O[C@]1(C(F)(F)F)CCCC[C@H]1Cc1ccc(Cl)nc1 | 5.62 | 3 | –
C#CC(CC)(CC)NC(=O)c1cccnc1NC1CC(F)(F)C1 | – | – | pIC50 [6]: 9.00
CC1(C)CCCC(O)(C(F)(F)F)C1Cc1cccc(C#N)c1 (mixture of isomers) | 4.89 | – | pIC50 [3]: 5.26
OC(F)(F)[C@@]1(O)CCCC[C@H]1Cc1c[nH]c2ccccc12 (racemic) | – | 3.3 | –
